Assay results published in ChEMBL document CHEMBL1148953, “Activity-guided fractionation of the leaves of Ormosia sumatrana using a proteasome inhibition assay” (J Nat Prod, 2004).
Active and inactive are the calls of the source. The rule behind the calls is not given here.

Tests used:
[1] = tested on: HL-60; assay: Inhibition of human HL60 cells-derived chymotrypsin-like proteasome activity at 28 uM; assay type: subcellular
[2] = tested on: KB; assay: In vivo cytotoxicity against human KB cells by hollow fiber assay; assay type: functional
[3] = In vivo cytotoxicity against human RPE1 cells expressing human telomerase reverse transcriptase by hollow fiber assay; assay type: functional, TERT-RPE1
[4] = tested on: HL-60; assay: (§1) Inhibition of human HL60 cells-derived chymotrypsin-like proteasome activity; assay type: subcellular
Outline: (§2)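 Proteasome-enriched fraction from HL-60 cells, prepared by 100 000g spin, then 5% and 12% PEG (w/v) fractionation and 2-fold dilution in 10 mM Tris-EDTA pH 7.5. Fraction at final 50 µg/mL in 155 mM Tris, 10 mM EDTA, pH 7.4. Preincubated with inhibitor 30 min at room temperature, then 10 µM Suc-LLVY-AMC for 1 h. Free AMC read at ex 360/em 460 nm. IC50 reported.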

[5] = tested on: Col2; assay: In vivo cytotoxicity against human Col2 cells by hollow fiber assay; assay type: functional
[6] = as §1; assay type: subcellular; conditions: hl-60; outline: as §2

Compound	inhibition [1] [%]	ED50 [2] [µg/mL]	ED50 [3] [µg/mL]	Activity [4]	ED50 [5] [µg/mL]	IC50 [6] [µM]
O=C(/C=C/c1ccccc1)O[C@@H]1Cc2c(O)cc3c(c2O[C@@H]1c1ccc(O)c(O)c1)[C@H]1c2c(O)cc(O)cc2O[C@@](c2ccc(O)c(O)c2)(O3)[C@@H]1O	< 10					
CCCCCCCC/C=C\CCCC[C@@H](OC(C)=O)[C@@H](OC(C)=O)[C@H](COC(C)=O)NC(C)=O		>5	>5	inactive	>5	
CCCCCCCCCCCCCCCCCCCCCC[C@@H](OC(C)=O)C(=O)OC		>5	>5	inactive	>5	
CCCCCCCC/C=C\CCCC[C@@H](O)[C@@H](O)C(CO[C@@H]1O[C@H](CO)[C@@H](O)[C@H](O)[C@H]1O)NC(=O)[C@@H](O)CCCCCCCCCCCCCCCCCCCCCC (stereo not given in full) [SUMATRANOSIDE]						30
